Measurements from ChEMBL document CHEMBL5653617, “Inhibition of BRD4 attenuates tumor cell self-renewal and suppresses stem cell signaling in MYC driven medulloblastoma” (Oncotarget, 2014).
Activity calls are given as the source filed them.

Experiments:
[1] = system: D425 Med; experiment: Induction of cell cycle arrest in human D425 Med cells assessed as G2/M phase cells at 300 nM incubated for 48 hrs by flow cytometry analysis (reference value: 37 +/- 0.47%); format: functional
[2] = molecular target: Bromodomain-containing protein 4 (Homo sapiens) (UniProt O60885); conditions: Daoy, dose 100-300 nM, time 48.0 hrs
[3] = molecular target: Bromodomain-containing protein 4 (Homo sapiens) (UniProt O60885); conditions: D425 Med, dose 300.0 nM
[4] = system: D425 Med; experiment: Antiproliferative activity in human D425 Med cells assessed as inhibition of cell growth at 300 nM by flow cytometry analysis; format: functional, cell-based
Outline: (§1)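 ViaCount flow cytometric cell count. Cells seeded in medium, DMSO or drug added 24 h later, cultured a further 48 h. Cells then pelleted, washed, stained with Viacount reagent and counted on a Guava cytometer. Vehicle control DMSO.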

[5] = molecular target: Bromodomain-containing protein 4 (Homo sapiens) (UniProt O60885); conditions: Daoy, dose 100.0 nM, time 24-72 hrs, TDE = time-dependent effect
[6] = system: D458 Med; experiment: Antiproliferative activity in human D458 Med cells assessed as inhibition of cell growth at 300 nM by flow cytometry analysis; format: functional, cell-based; outline: as §1
[7] = system: Daoy; experiment: Antitumor activity against human Daoy cells xenografted in athymic nude mice assessed as reduction in tumor growth at 50 mg/kg, ip administered 5 days a week for 4 weeks and measured after 20 days; format: functional, organism-based; conditions: time 48.0 day
Outline: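 Daoy cells (1.0×10^7 in PBS) injected into the flank of athymic nude mice. Dosing began once tumors were palpable, at a mean of 52 days post inoculation. 50 mg/kg i.p. or DMSO vehicle given 5 days/week for 4 weeks, n=10, with tumors followed a further 20 days. Volume by caliper as π/6 × L × W × H. Body weight recorded 3 times weekly.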

[8] = molecular target: Bromodomain-containing protein 4 (Homo sapiens) (UniProt O60885); conditions: D283 Med, dose 300.0 nM
[9] = molecular target: Bromodomain-containing protein 4 (Homo sapiens) (UniProt O60885); conditions: D458 Med, dose 300.0 nM
[10] = molecular target: Bromodomain-containing protein 4 (Homo sapiens) (UniProt O60885); conditions: D425 Med, dose 300.0 nM; remark: listed apart in the source
[11] = molecular target: Bromodomain-containing protein 4 (Homo sapiens) (UniProt O60885); conditions: Daoy, dose 300.0 nM
[12] = molecular target: Bromodomain-containing protein 4 (Homo sapiens) (UniProt O60885); conditions: D458 Med, dose 300.0 nM; remark: listed apart in the source
[13] = molecular target: Bromodomain-containing protein 4 (Homo sapiens) (UniProt O60885); conditions: D283 Med, dose 300.0 nM; remark: listed apart in the source
[14] = molecular target: Bromodomain-containing protein 4 (Homo sapiens) (UniProt O60885); conditions: D283 Med, dose 300.0 nM; remark: listed apart in the source
[15] = molecular target: Bromodomain-containing protein 4 (Homo sapiens) (UniProt O60885); conditions: Daoy, dose 300.0 nM; remark: listed apart in the source
[16] = molecular target: Bromodomain-containing protein 4 (Homo sapiens) (UniProt O60885); conditions: D283 Med, time 24-48 hrs
[17] = system: Daoy; experiment: Suppression of human Daoy cells self-renewal cultured in serum free condition assessed as reduction in formation of new neurosphere at 300 nM; format: functional, cell-based
Outline: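 Cells grown as neurospheres in serum-free medium for 48 h, dissociated, and seeded in a limiting dilution from 1000 to 1 cell/well, with 300 nM drug or DMSO. After 7 days in serum-free culture, neurospheres per well counted and plotted against cells seeded.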

[18] = system: Medulloblastoma cell; experiment: Antitumor activity against patient-derived Medulloblastoma cells assessed as BrdU incorporation at 300 nM preincubated with compound for 7 days followed by BrdU addition and measured after 2 days by flow cytometry analysis (reference value: 33.3); format: functional, Homo sapiens; conditions: time 9 day
[19] = molecular target: Bromodomain-containing protein 4 (Homo sapiens) (UniProt O60885); conditions: Daoy, dose 300.0 nM; remark: listed apart in the source
[20] = system: Medulloblastoma cell; experiment: Induction of cell cycle arrest in patient-derived Medulloblastoma cells assessed as accumulation of cells at G1 phase at 300 nM; format: functional, cell-based; conditions: Homo sapiens
[21] = system: Daoy; experiment: Induction of cell cycle arrest in human Daoy cells assessed as accumulation of cells at G1 phase at 300 nM incubated for 48 hrs by flow cytometry analysis (reference value: 50.67 +/- 3.19%); format: functional
[22] = molecular target: Bromodomain-containing protein 4 (Homo sapiens) (UniProt O60885); conditions: Daoy, dose 300.0 nM; remark: listed apart in the source
[23] = molecular target: Bromodomain-containing protein 4 (Homo sapiens) (UniProt O60885); conditions: D425 Med, dose 300.0 nM; remark: listed apart in the source
[24] = system: Daoy; experiment: Downregulation of CENPF gene expression in human Daoy cells at 300 nM by GSEA method; format: functional, cell-based
Outline: (§2)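 Daoy cells treated with DMSO or 300 nM drug. RNA extracted and hybridized to Affymetrix HG-ST2.0 arrays. Analysis in R/Bioconductor with gene set enrichment analysis. Regulated transcripts defined as p < 0.05, FDR < 0.05, fold change < 0.67 (down) or > 1.5 (up).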

[25] = system: Daoy; experiment: Antitumor activity against human Daoy cells xenografted in athymic nude mice assessed as induction of senescence at 50 mg/kg, ip measured after 5 days by beta-galactosidase staining based analysis; format: functional, organism-based; conditions: time 5.0 day
Outline: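 Daoy cells (1.0×10^7 in PBS) injected into the flank of athymic nude mice. Once tumors were palpable, drug given 50 mg/kg i.p. with DMSO as vehicle control. Animals were sacrificed after a 5-day treatment. Tumors were assessed by Ki67 IHC and by senescence-associated β-galactosidase staining.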

[26] = system: Daoy; experiment: Induction of cell cycle arrest in human Daoy cells assessed as S phase cells at 300 nM incubated for 48 hrs by flow cytometry analysis (reference value: 15.39 +/- 1.73%); format: functional
[27] = molecular target: Bromodomain-containing protein 4 (Homo sapiens) (UniProt O60885); conditions: Daoy, dose 300.0 nM; remark: listed apart in the source
[28] = molecular target: Bromodomain-containing protein 4 (Homo sapiens) (UniProt O60885); conditions: D425 Med, dose 300.0 nM; remark: listed apart in the source
[29] = system: Daoy; experiment: Induction of senescence in human Daoy cells assessed as increase in p27 protein expression at 300 nM by immunoblot analysis; format: functional, cell-based
Outline: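 Protein lysates prepared in RIPA buffer with protease inhibitors. Standard western blot with HRP-conjugated secondary antibodies and chemiluminescent detection.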

[30] = system: D458 Med; experiment: Induction of cell cycle arrest in human D458 Med cells assessed as G2/M phase cells at 300 nM incubated for 48 hrs by flow cytometry analysis (reference value: 18.72 +/- 2.62%); format: functional
[31] = system: Daoy; experiment: Downregulation of BARD1 gene expression in human Daoy cells at 300 nM by GSEA method; format: functional, cell-based; outline: as §2
[32] = system: Daoy; experiment: Antiproliferative activity in human Daoy cells assessed as inhibition of cell growth at 300 nM by flow cytometry analysis; format: functional, cell-based; outline: as §1
[33] = system: Daoy; experiment: Downregulation of MYBL2 gene expression in human Daoy cells at 300 nM by GSEA method; format: functional, cell-based; outline: as §2

Cc1sc2c(c1C)C(c1ccc(Cl)cc1)=N[C@@H](CC(=O)OC(C)(C)C)c1nnc(C)n1-2
Activity [1]: 31% | inhibition [2]: Dose-Dependent Effect | inhibition [3]: Active | Activity [4]: Active | inhibition [5]: Tde | Activity [6]: Active | Activity [7]: Active | inhibition [8]: Active | inhibition [9]: Active | inhibition [10]: Active | inhibition [11]: Active | inhibition [12]: Active | inhibition [13]: Active | inhibition [14]: Active | inhibition [15]: Active | inhibition [16]: Active | Activity [17]: Active | Activity [18]: 13.5 | inhibition [19]: Active | Activity [20]: Active | Activity [21]: 79.416% | inhibition [22]: Active | inhibition [23]: Active | Activity [24]: Active | Activity [25]: Active | Activity [26]: 3.736% | inhibition [27]: Active | inhibition [28]: Active | Activity [29]: Active | Activity [30]: 23.266% | Activity [31]: Active | Activity [32]: Active | Activity [33]: Active
